We go through 6 molecules from ChEMBL document CHEMBL1132971, “New azolidinediones as inhibitors of protein tyrosine phosphatase 1B with antihyperglycemic properties” (J Med Chem, 2000).

pIC50: −log10 of the molar value.

The subject of assay [1] is Mus musculus. The assay can be described thus: (§1) Evaluated in vivo for their ability to decrease plasma glucose levels in diabetic C57BL/KsJ db/db mouse at a dose 100 mg/kg/day, *p indicates <0.05. The format is functional. In short, it runs like this:
(§2)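 Mice dosed orally once daily for 4 days; plasma glucose and insulin measured and expressed as percent change versus a vehicle-treated group (mean ± SE, 4-6 mice/group). NS is generally less than -15% change. Significance is versus vehicle-treated mice.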

Assay [2] concerns Mus musculus. Put plainly: Evaluated for their ability to decrease plasma insulin levels in mouse at a dose 100 mg/kg/day, **p indicates <0.01. It counts as functional. In short, it runs like this: (§3)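 Diabetic db/db or ob/ob mice dosed orally once daily for 4 days. Plasma glucose and insulin reported as percent change from a vehicle-treated group. 4-6 mice per group. Significance set at p < 0.05 or p < 0.01 versus vehicle; NS means generally less than -15% change.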

The target of assay [3] is T1, Tyrosine-protein phosphatase non-receptor type 1 (Rattus norvegicus) (UniProt P20417).
T1 sequence (whole entry): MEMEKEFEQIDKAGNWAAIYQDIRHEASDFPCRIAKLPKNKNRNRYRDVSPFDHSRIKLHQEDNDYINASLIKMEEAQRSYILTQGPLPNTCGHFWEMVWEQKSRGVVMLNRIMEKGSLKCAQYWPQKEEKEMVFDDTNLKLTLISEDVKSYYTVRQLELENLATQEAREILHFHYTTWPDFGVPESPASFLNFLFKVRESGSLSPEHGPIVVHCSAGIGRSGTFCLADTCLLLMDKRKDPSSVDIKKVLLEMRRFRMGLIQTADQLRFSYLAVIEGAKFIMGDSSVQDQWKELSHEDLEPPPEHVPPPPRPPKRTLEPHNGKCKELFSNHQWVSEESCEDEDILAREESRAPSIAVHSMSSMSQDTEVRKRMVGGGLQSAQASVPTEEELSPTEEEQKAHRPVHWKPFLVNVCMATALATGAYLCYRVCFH
Put plainly: Inhibition of PTPase (PTP1B) activity in rat hepatic membrane at 50 uM concentration, using pNPP as the substrate. The settings on record: Liver. The format is cell membranes. In short, it runs like this:
(§4)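 Liver membranes from male Sprague-Dawley rats (100-150 g), about 30 µg protein per well. Preincubated 10 min at 37 °C with compound in 1.25% DMSO in 50 mM HEPES pH 7.4. Then 6.33 mM pNPP for 30 min at 37 °C, stopped with NaOH. p-Nitrophenol read at 410 nm. Run in triplicate. Reported as percent of untreated control.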

Assay [4] deals with T2, Tyrosine-protein phosphatase non-receptor type 1 (Rattus norvegicus, UniProt P20417).
T2 sequence (P20417 whole entry): T1 sequence (whole entry)
Put plainly: Inhibition of PTPase activity using recombinant r-PTP1B and IR-triphosphopeptide as substrate; ND is no data. In outline:
(§5)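 Rat recombinant PTP1B in 33 mM TRIS-HCl, 2 mM EDTA, 50 mM β-mercaptoethanol, pH 7.4 (about 1000-2000 nmol/min/mg). Preincubated 10 min at 37 °C with or without compound in HEPES buffer pH 7.4. Released phosphate read by malachite green-ammonium molybdate at 650 nm against a phosphate standard. Quadruplicates. IC50 by four-parameter logistic fit.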

Assay [5] deals with Mus musculus. Put plainly: Evaluated in vivo for their ability to decrease plasma glucose levels in diabetic C57BL/KsJ ob/ob mouse at a dose 100 mg/kg/day, **p indicates <0.01. The format is functional. In short, it runs like this:
as §3

The test system of assay [6] is Mus musculus. The assay can be described thus: Evaluated for their ability to decrease plasma insulin levels in mouse at a dose 100 mg/kg/day. **p indicates <0.01. The format is functional. In outline: as §2
Assay [7] has as its system Mus musculus. The assay can be described thus: Evaluated in vivo for their ability to decrease plasma glucose levels in diabetic C57BL/KsJ db/db mouse at a dose 100 mg/kg/day *p indicates <0.05. The format is functional. In outline:
as §3

Assay [8] concerns Mus musculus. The assay can be described thus: Evaluated in vivo for their ability to decrease plasma glucose levels in diabetic C57BL/KsJ ob/ob mouse at a dose 100 mg/kg/day. **p indicates <0.01. It counts as functional. In outline:
as §3

The target in assay [9] is T2, Tyrosine-protein phosphatase non-receptor type 1. The assay can be described thus: Inhibition of PTPase activity in rat hepatic membrane at a concentration of 50 uM using pNPP as the substrate. It counts as cell membranes, Liver. In short, it runs like this: as §4
The target in assay [10] is T1, Tyrosine-protein phosphatase non-receptor type 1 (Rattus norvegicus). The assay can be described thus: Inhibition of PTPase activity using recombinant r-PTP1B as the enzyme and IR-triphosphopeptide as substrate at 50 uM. In outline:
as §5

In assay [11] the test system is Mus musculus. The assay can be described thus: Evaluated in vivo for their ability to decrease plasma glucose levels in diabetic C57BL/KsJ db/db mouse at a dose 100 mg/kg/day. It counts as functional. In outline: as §3
The target in assay [12] is T3, Tyrosine-protein phosphatase non-receptor type 1 (Mus musculus) (UniProt P35821).
T3 sequence (whole entry): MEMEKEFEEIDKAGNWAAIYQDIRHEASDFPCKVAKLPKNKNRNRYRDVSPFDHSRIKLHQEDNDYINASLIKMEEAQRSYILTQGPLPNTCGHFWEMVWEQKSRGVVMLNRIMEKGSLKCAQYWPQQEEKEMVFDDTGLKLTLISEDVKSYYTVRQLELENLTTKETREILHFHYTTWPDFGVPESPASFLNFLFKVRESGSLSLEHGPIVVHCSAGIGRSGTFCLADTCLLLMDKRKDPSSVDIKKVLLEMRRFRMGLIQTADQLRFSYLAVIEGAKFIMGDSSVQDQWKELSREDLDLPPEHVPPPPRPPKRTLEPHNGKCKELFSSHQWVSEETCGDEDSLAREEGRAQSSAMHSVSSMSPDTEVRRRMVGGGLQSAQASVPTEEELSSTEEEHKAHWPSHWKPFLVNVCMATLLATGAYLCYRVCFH
Put plainly: In vivo ability to decrease plasma glucose levels in diabetic C57BL/KsJ ob/ob mouse at a dose 100 mg/kg/day. The format is functional, organism-based. In outline: as §3

The target in assay [13] is T3, Tyrosine-protein phosphatase non-receptor type 1 (Mus musculus). Put plainly: Ability to decrease plasma insulin levels in mouse at a dose 100 mg/kg/day. The format is functional, organism-based. In short, it runs like this: as §3
Assay [14] concerns Mus musculus. The assay is described as §1. The format is functional. In outline:
as §3
This is another data set of the same source.

Assay [15] relates to Mus musculus. Put plainly: Evaluated for their ability to decrease plasma insulin levels in mouse at a dose 100 mg/kg/day,**p indicates <0.01. The format is functional. In short, it runs like this:
as §2

For assay [16], the system named is Mus musculus. The assay can be described thus: Evaluated in vivo for their ability to decrease plasma glucose levels in diabetic C57BL/KsJ ob/ob mouse at a dose 100 mg/kg/day,**p indicates <0.01. The format is functional. In short, it runs like this:
as §2

The test system of assay [17] is Mus musculus. The assay can be described thus: Evaluated in vivo for their ability to decrease plasma glucose levels in diabetic C57BL/KsJ ob/ob mouse at a dose 100 mg/kg/day *p indicates <0.05. The format is functional. In short, it runs like this: as §3
Assay [18] concerns Mus musculus. Put plainly: Evaluated for their ability to decrease plasma insulin levels in mouse at a dose 100 mg/kg/day, *p indicates <0.05. It counts as functional. In short, it runs like this: as §3
Assay [19] deals with T2, Tyrosine-protein phosphatase non-receptor type 1. The assay can be described thus: Inhibition of PTPase activity using recombinant r-PTP1B as the enzyme and IR-triphosphopeptide as substrate. In outline:
as §5

In general, inhibition refers to the relative decrease from the control value, in per cent. For orientation: pIC50 means the negative decadic logarithm of the IC50, by convention in mol/L.

For `C/C(=C\Cn1oc(=O)[nH]c1=O)c1cccc(OCc2nc(-c3ccc(OC(F)(F)F)cc3)oc2C)c1`, the figures for the Decrease in the assay on Mus musculus [1], in the assay on Mus musculus [2] and in the assay on Mus musculus [5] were 41%, 82% and 39%, respectively. The inhibition in assay [3] came out at 57%. Moreover, in [4], the IC50 result was “Not significant”.

With `C/C(=C\c1cccc(OCc2nc(-c3ccc(C(F)(F)F)cc3)oc2C)c1)Cn1oc(=O)[nH]c1=O`, the results for the Decrease in the assay with Mus musculus [6], in the assay with Mus musculus [7] and with Mus musculus [8] were 28%, 36% and 37%, respectively. In assay [9], this molecule had an Inhibition % of 71%. Besides, the inhibition in [10] came out at 7%.

With `Cc1oc(-c2ccc(OC(F)(F)F)cc2)nc1COc1cccc(C(C)CCn2oc(=O)[nH]c2=O)c1` (configuration not stated), the Decrease was 41% with Mus musculus [11], “Not significant” in assay [12] and “Not significant” in assay [13]. For the same molecule, the inhibition in assay [3] is 47%. For the same molecule, in assay [4], the IC50 entry is reported as “Not significant”.

For `C/C(=C\Cn1oc(=O)[nH]c1=O)c1ccc(OCc2nc(-c3ccc(C(F)(F)F)cc3)oc2C)cc1`, the Decrease with Mus musculus [14] was 16%; in assay [12], “Not significant”; in assay [13] it was “Not significant”. Besides, the inhibition in [3] stood at 4.3%.

For the molecule `Cc1oc(-c2ccc(C(F)(F)F)cc2)nc1COc1cccc(/C(=C/Cn2oc(=O)[nH]c2=O)c2ccccc2)c1`, the Decrease in the assay with Mus musculus [15] is 74%; in the assay on Mus musculus [16], 55%. Also, the values for the inhibition in assay [3] and in assay [10] were 24% and 1.1%, respectively.

Regarding `C/C(=C\Cn1sc(=O)[nH]c1=O)c1cccc(OCc2nc(-c3ccc(C(F)(F)F)cc3)oc2C)c1`, the Decrease with Mus musculus [17] was 29%; in the assay with Mus musculus [18] it was 26%. Besides, the inhibition result in [3] is “Not significant”. In [19], the pIC50 is 5.42.
